Reference: PMC6976987 (Molecular Genetics and Metabolism Reports, 2020)
Read-outs that look alike come from different tables or passages of the source. Marks after values point to notes of the source that are not given here.

Assays:
Safety assessments [1] = type: in vivo, human
Safety assessments [2] = type: in vivo, human; remark: listed apart in the source
Procedure, shortened: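 Open-label study in healthy adults. Safety was monitored after a single dose (Day 1), during multiple doses alone (Days 2–8), and during co-dosing (Days 9–15 with the CYP3A/P-gp inhibitor; Days 9–18 with the CYP2D6 inhibitor). Measures: treatment-emergent AEs, clinical labs, vital signs, physical exams, 12-lead ECG, 12 h continuous telemetry. An AE counted as treatment-related if possibly, probably or definitely related to study drug.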

[3] = type: in vivo, human; conditions: for AUC: AUC0-τ; for AUC / AUC(0-inf) / Cmax: mean (SD); for AUC(0-inf): AUC0-∞; for Tmax: median (minimum, maximum)
Procedure, shortened: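 Open-label, fixed-sequence study in healthy CYP2D6 non-poor metabolizers. Oral test compound 84 mg, fasted: single dose Day 1, BID Days 2–8, then BID with a strong CYP3A/P-gp inhibitor 400 mg QD Days 9–15. Plasma sampled to 36 h Day 1, 12 h Day 8, 72 h Day 15, plus pre-dose samples. LC-MS/MS, LLOQ 0.2 ng/mL. Non-compartmental PK; ratios from log-transformed mixed-effects model with 90% CI.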

[4] = rifampin study (N = 25), whole study
[5] = rifampin study (N = 25), road traffic accident, unrelated to eliglustat or rifampin
[6] = concomitant dosing of eliglustat with paroxetine
[7] = concomitant dosing of eliglustat with paroxetine, Days 9 to 18, N = 35
[8] = multiple-dose eliglustat alone, Days 2 to 8, N = 36
[9] = paroxetine study (N = 36), whole study
[10] = CYP2D6 EMs only, eliglustat 84 mg BID with ketoconazole 400 mg QD
[11] = CYP2D6 non-PMs, eliglustat 84 mg BID with ketoconazole 400 mg QD
[12] = human, plasma, oral, 84 mg, eliglustat 84 mg BID, Days 2 to 8, all (N = 33)
[13] = human, plasma, oral, 84 mg, eliglustat 84 mg single dose, Day 1, all (N = 36)

increase in eliglustat AUC0-τ compared to eliglustat alone [3, 10]: 4.4 fold
increase in eliglustat Cmax compared to eliglustat alone [3, 10]: 4.0 fold
increase in eliglustat AUC0-τ (exposure) compared to eliglustat alone [3, 11]: 4.3 fold
increase in eliglustat Cmax compared to eliglustat alone [3, 11]: 3.8 fold
Ratio (%) of geometric least squares mean, Cmax ([3]; all subjects, multiple dose, test 400 mg ketoconazole oral QD + 84 mg eliglustat oral BID (N = 33) vs reference 84 mg eliglustat oral BID alone (N = 33)): 3.84%
Ratio (%) of geometric least squares mean, AUC0-t ([3]; all subjects, multiple dose, test 400 mg ketoconazole oral QD + 84 mg eliglustat oral BID (N = 33) vs reference 84 mg eliglustat oral BID alone (N = 33), 0 to 12 h): 4.27%
increase in eliglustat exposure ([3]; co-administered with ketoconazole (discussion, rounded)): 4 fold
half-life ([3]; human, plasma, oral, 84 mg): 5.1 h
AUC ([3]; human, plasma, oral, 84 mg, eliglustat 84 mg BID, Days 2 to 8, CYP2D6 EMs only (N = 31), 0 to 12 h): 119 ng·h/mL
AUC ([3]; human, plasma, oral, 84 mg, eliglustat 84 mg BID, Days 2 to 8, all (N = 33), 0 to 12 h): 113 ng·h/mL
AUC(0-inf) ([3]; human, plasma, oral, 84 mg, eliglustat 84 mg single dose, Day 1, CYP2D6 EMs only (N = 32)): 77.2 ng·h/mL
AUC(0-inf) ([3]; human, plasma, oral, 84 mg, eliglustat 84 mg single dose, Day 1, all (N = 34)): 73.2 ng·h/mL
Cmax ([3]; human, plasma, oral, 84 mg, eliglustat 84 mg BID, Days 2 to 8, CYP2D6 EMs only (N = 31)): 19.5 ng/mL
Cmax [3, 12]: 18.6 ng/mL
Cmax ([3]; human, plasma, oral, 84 mg, eliglustat 84 mg single dose, Day 1, CYP2D6 EMs only (N = 34)): 10.3 ng/mL
Cmax [3, 13]: 9.87 ng/mL
Tmax [3, 12]: 2 h
Tmax [3, 13]: 1.6 h
AUC ([3]; human, plasma, oral, eliglustat 84 mg BID + ketoconazole 400 mg QD, Days 9 to 15, CYP2D6 EMs only (N = 31), 0 to 12 h): 501 ng·h/mL
AUC ([3]; human, plasma, oral, eliglustat 84 mg BID + ketoconazole 400 mg QD, Days 9 to 15, all (N = 33), 0 to 12 h): 474 ng·h/mL
SMILES: CCCCCCCC(=O)N[C@H](CN1CCCC1)[C@H](O)c1ccc2c(c1)OCCO2 [eliglustat]
tolerability (Safety assessments [1]; administered alone and with rifampin): well tolerated
subjects with moderate dizziness (Safety assessments [1]; after completing multiple doses of eliglustat alone): 4.0%
subjects reporting an AE related to eliglustat (Safety assessments [1]; concomitant dosing with IV rifampin, Day 12, N = 25): 4.0%
subjects reporting AEs related to eliglustat (Safety assessments [1]; concomitant dosing with oral rifampin, Days 13 to 17, N = 24): 8.3%
subjects with moderate nausea, vomiting, and retching (Safety assessments [1]; during the multiple doses of eliglustat alone): 4.0%
subjects reporting treatment-related AEs (Safety assessments [1]; following treatment with eliglustat alone, N = 25): 20.0%
Any adverse event (AE), number of events (Safety assessments [1]; [4]): 65 N
Any adverse event (AE), number of subjects (Safety assessments [1]; [4]): 17 (68.0%) N (%)
Any treatment-related AE, number of events (Safety assessments [1]; [4]): 39 N
Any treatment-related AE, number of subjects (Safety assessments [1]; [4]): 11 (44.0%) N (%)
Discontinuations due to AE, number of events (Safety assessments [1]; [5]): 1 ^a N
Discontinuations due to AE, number of subjects (Safety assessments [1]; [5]): 1 (4%) N (%)
Serious AEs, number of events (Safety assessments [1]; [5]): 1 ^a N
Serious AEs, number of subjects (Safety assessments [1]; [5]): 1 (4%) N (%)
Severe AEs, number of events (Safety assessments [1]; [5]): 1 ^a N
Severe AEs, number of subjects (Safety assessments [1]; [5]): 1 (4%) N (%)
subjects reporting moderate AEs that were treatment-related (Safety assessments [1]; rifampin study overall): 12.0%
tolerability (Safety assessments [2]; administered alone and with paroxetine): well tolerated
subjects with application site dermatitis (Safety assessments [2]; [6]): 31.4%
subjects with moderate treatment-related headache (Safety assessments [2]; [6]): 11.4%
number of AEs (Safety assessments [2]; [7]): 194 events
subjects with AEs (Safety assessments [2]; [7]): 91.4%
subjects reporting AEs related to eliglustat (Safety assessments [2]; concomitant dosing with paroxetine, N = 35): 65.7%
subjects reporting AEs possibly related to both eliglustat and paroxetine (Safety assessments [2]; concomitant dosing, N = 35): 65.7%
subjects reporting treatment-related AEs (Safety assessments [2]; following a single dose of eliglustat, Day 1, N = 36): 5.6%
subjects with moderate gastritis (Safety assessments [2]; following multiple-dose eliglustat): 5.6%
subjects who discontinued treatment due to AEs (Safety assessments [2]; gastritis (eliglustat alone), dizziness and nausea, nausea and panic attack (concomitant dosing)): 8.3%
subjects with moderate treatment-related headache (Safety assessments [2]; multiple-dose eliglustat): 2.8%
number of AEs (Safety assessments [2]; [8]): 31 events
subjects with AEs (Safety assessments [2]; [8]): 41.7%
subjects reporting treatment-related AEs (Safety assessments [2]; multiple-dose eliglustat, Days 2 to 8, N = 36): 27.8%
Any adverse event (AE), number of events (Safety assessments [2]; [9]): 233 N
Any adverse event (AE), number of subjects (Safety assessments [2]; [9]): 33 (91.7%) N (%)
Any treatment-related AE, number of events (Safety assessments [2]; [9]): 155 N
Any treatment-related AE, number of subjects (Safety assessments [2]; [9]): 26 (72.2%) N (%)
Discontinuations due to AE, number of events (Safety assessments [2]; [9]): 5 N
Discontinuations due to AE, number of subjects (Safety assessments [2]; [9]): 3 (8.3%) N (%)
Serious AEs, number of events (Safety assessments [2]; [9]): 0 N
Serious AEs, number of subjects (Safety assessments [2]; [9]): 0 (0.0%) N (%)
Severe AEs, number of events (Safety assessments [2]; [9]): 0 N
Severe AEs, number of subjects (Safety assessments [2]; [9]): 0 (0.0%) N (%)
